Screens deposited in PubChem by several laboratories.
tolC growth inh – E. coli tolC mutant growth inhibition | E. coli BW25113 tolC mutant growth, OD615 | growth inhibition, % at 10 µM (by protocol) | 65,000 compounds, 2.2% hits;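 active means growth inhibition at or above a cutoff equal to the mean over every tested compound plus 3 SD, cut at about 60% in these data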;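 further: growth measured after 20 h incubation at 37 °C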
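Test system: E. coli BW25113 ΔtolC::kan bacteria | Medium: Kanamycin-containing LB broth (50 µg/mL) | Dosing: One dose of 10 µM final | Times: 20 h incubation with compound, 37 °C | Detection: Optical density read at 615 nm | Read-out basis: Percent growth inhibition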
E coli WT exp – growth inhibitors of E. coli BW25113 wild type; 98,000 compounds, 0.15% hits; growth inhibition, % at 100 µM; OD600 absorbance;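 active means growth inhibition above about 50% at one test dose, limit read from the data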;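 further: growth measured after 20 h incubation at 37 °C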
HePTP inh – human HePTP phosphatase inhibition; recombinant HePTP phosphatase activity, OD absorbance; inhibition, % at 20 µM; P35236; 110,000 compounds, 0.64% hits; AID 521; in the data active means inhibition above about 50%
Target sequence (P35236 whole entry, looked up): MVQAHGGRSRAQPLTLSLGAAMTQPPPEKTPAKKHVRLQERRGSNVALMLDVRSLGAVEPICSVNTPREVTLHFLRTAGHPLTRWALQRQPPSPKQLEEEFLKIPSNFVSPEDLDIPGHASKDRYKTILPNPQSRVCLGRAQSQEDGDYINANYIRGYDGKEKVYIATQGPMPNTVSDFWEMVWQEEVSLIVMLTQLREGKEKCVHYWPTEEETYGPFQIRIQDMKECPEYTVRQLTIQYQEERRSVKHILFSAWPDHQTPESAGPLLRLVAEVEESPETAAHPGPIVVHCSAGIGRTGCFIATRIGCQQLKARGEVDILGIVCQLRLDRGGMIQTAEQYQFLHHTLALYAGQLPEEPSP
PLAP activator – human PLAP activation; purified PLAP enzyme, luminescent substrate read-out; active compounds read high; activation fold at 20 µM; AID 696; 96,000 compounds, 1.2% hits; P05187; in the data active means activation fold above about 2
PostGolgi ctrl – inhibits growth of the yeast control strain; efflux-deficient yeast background strain, growth absorbance A615, 16 h; inhibition, % at 10 µM; 98,000 compounds, 5% hits
PostGolgi yeast – growth inhibition of a yeast mutant, post-Golgi transport screen. AID 739. post-Golgi transport phenotypic cell assay. inhibition, % at 10 µM. 98,000 compounds, 0.9% hits;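 further: yeast cells grown in 1536-well plates; yeast grown about 18 h at 30C before absorbance read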
Hits are given with their value. In the library only some 5.5% were active in any assay of this set; here they are far more common. Unless noted, no stated cut-off is given here; in the data, active means inhibition above about 30%; inactive means the rest.

What do the screens show for `C=CCNC(=S)NNC(=O)c1ccc(OC(C)C)cc1`?
E coli WT exp: inactive; PLAP activator: 2.4; PostGolgi ctrl: inactive; PostGolgi yeast: inactive

Results for NS(=O)(=O)c1ccc(CNC2CC(=O)N(c3ccc(I)cc3)C2=O)cc1 (stereo unspecified) ?
HePTP inh: inactive

How did Cc1cccc(-c2nnc(-c3cccc(NC(=O)Cc4cccs4)c3)o2)c1 do in these assays?
E coli WT exp: inactive; PLAP activator: inactive; PostGolgi ctrl: inactive; PostGolgi yeast: 81

Results for Cc1n[nH]c(C)c1CCC(=O)N/N=C/c1ccc(O)cc1O ?
HePTP inh: inactive

Results for Cc1cc(=O)n(-c2ccc3ccccc3n2)[nH]1 ?
tolC growth inh: inactive; E coli WT exp: inactive; HePTP inh: inactive; PLAP activator: 2.3; PostGolgi ctrl: inactive; PostGolgi yeast: inactive

Results for CC(C)(C)c1ccc(NC(=O)COc2ccc(-n3ccnc3)cc2)cc1 ?
E coli WT exp: inactive; PostGolgi ctrl: 58; PostGolgi yeast: 73

What do the screens show for `CCOC(=O)c1nnc(-c2cccs2)nc1Oc1ccccc1C(=O)OC`?
E coli WT exp: inactive; PLAP activator: inactive; PostGolgi ctrl: inactive; PostGolgi yeast: inactive

What do the screens show for `Cc1ccccc1NS(=O)(=O)c1cccc(-c2nnc(-c3ccccc3)o2)c1`?
tolC growth inh: inactive; E coli WT exp: inactive; HePTP inh: inactive; PLAP activator: inactive; PostGolgi ctrl: inactive; PostGolgi yeast: inactive

Results for O=S(=O)(c1ccc(F)cc1)N1CCN(c2nc(-c3ccc(F)cc3)cs2)CC1 ?
E coli WT exp: inactive; PLAP activator: inactive; PostGolgi ctrl: 36.6; PostGolgi yeast: inactive

What do the screens show for `CCOC(=O)c1nnc(-c2cccs2)nc1Oc1ccc(Cl)cc1`?
E coli WT exp: inactive; PLAP activator: inactive; PostGolgi ctrl: 47; PostGolgi yeast: inactive

How did O=C(OCc1ccc(F)cc1)c1ccc2c(c1)-c1ccccc1C2=O do in these assays?
E coli WT exp: inactive; PLAP activator: inactive; PostGolgi ctrl: 38; PostGolgi yeast: inactive

Results for O=C(Nc1ccc(C(F)(F)F)cc1)C1CCCN1S(=O)(=O)c1cccc2cccnc12 (stereo unspecified) ?
tolC growth inh: 76; E coli WT exp: inactive; HePTP inh: inactive; PLAP activator: inactive; PostGolgi ctrl: 30; PostGolgi yeast: inactive

How did CCCNc1ncnc2nc[nH]c12 do in these assays?
tolC growth inh: inactive; E coli WT exp: inactive; HePTP inh: inactive; PLAP activator: inactive; PostGolgi ctrl: inactive; PostGolgi yeast: inactive

What do the screens show for `COc1ccccc1CNC(=O)c1cc2c(C)nn(Cc3ccc(F)cc3)c2s1`?
E coli WT exp: inactive; PLAP activator: inactive; PostGolgi ctrl: 33; PostGolgi yeast: inactive

Results for CCOc1ccc(S(=O)(=O)Nc2ccc(Cl)cc2)cc1 ?
HePTP inh: inactive

How did COc1ccc(S(=O)(=O)N2CCN(C(=O)c3cccc(OC)c3)CC2)cc1 do in these assays?
HePTP inh: inactive

What do the screens show for `CC(Sc1ccsc1[N+](=O)[O-])C(=O)NCCc1ccc(Cl)cc1` (stereo unspecified)?
E coli WT exp: inactive; PLAP activator: inactive; PostGolgi ctrl: 34; PostGolgi yeast: 70

Results for O=C(CSc1nn(-c2ccc(Cl)cc2)c(=S)s1)N1CCN(C(=O)c2ccco2)CC1 ?
tolC growth inh: inactive; E coli WT exp: inactive; HePTP inh: inactive; PLAP activator: inactive; PostGolgi ctrl: 52; PostGolgi yeast: inactive

What do the screens show for `CCOc1ccc(C2C=C(Nc3ccccc3)C(=O)N2c2ccccc2)cc1` (stereo unspecified)?
HePTP inh: inactive

How did c1ccc(-c2cc(N3CCCCC3)nc3ccccc23)cc1 do in these assays?
HePTP inh: inactive

Results for C/C(=C/C(=O)c1ccc(Cl)cc1)Nc1cccc(O)c1 ?
HePTP inh: inactive

What do the screens show for `Cc1cccc(CN2CCN(C(=O)c3ccc(F)cc3)CC2)c1`?
HePTP inh: inactive

What do the screens show for `O=C(O)CSc1nnc2c(n1)[nH]c1ccccc12`?
HePTP inh: inactive

How did CCC(C(=O)Nc1ccc(OC)cc1OC)c1ccccc1 (stereo unspecified) do in these assays?
HePTP inh: 104

How did Cc1cc(C)c(S(=O)(=O)Nc2ccc3c4c(cccc24)CC3)c(C)c1 do in these assays?
E coli WT exp: inactive; PLAP activator: inactive; PostGolgi ctrl: 61; PostGolgi yeast: inactive

How did Cc1ccccc1N1C(=O)N(c2cccc(C(F)(F)F)c2)C2CS(=O)(=O)CC21 (stereo unspecified) do in these assays?
tolC growth inh: inactive; E coli WT exp: inactive; HePTP inh: inactive; PLAP activator: inactive; PostGolgi ctrl: 39; PostGolgi yeast: inactive

How did O=C(c1ccc(C#CC2(O)CCCCC2)cc1)N1CCN(c2cccc(Cl)c2)CC1 do in these assays?
HePTP inh: inactive

Results for COc1ccc(/C=N/NC(=O)COc2ccccc2-c2ccccc2)cc1 ?
E coli WT exp: inactive; PLAP activator: inactive; PostGolgi ctrl: 56; PostGolgi yeast: inactive

How did Cc1ccc(Nc2nc(Nc3ccc(C)cc3)nc(SC3=NCCS3)n2)cc1 do in these assays?
E coli WT exp: inactive; PLAP activator: inactive; PostGolgi ctrl: 38; PostGolgi yeast: inactive

What do the screens show for `CCC(Sc1nnc(-c2ccc(C)c(Cl)c2)n1CC)C(=O)Nc1nccs1` (stereo unspecified)?
tolC growth inh: 81.0; E coli WT exp: inactive; HePTP inh: inactive; PLAP activator: inactive; PostGolgi ctrl: inactive; PostGolgi yeast: inactive

How did O=C(CSc1ccsc1[N+](=O)[O-])NCCc1ccc(Cl)cc1 do in these assays?
E coli WT exp: inactive; PLAP activator: inactive; PostGolgi ctrl: inactive; PostGolgi yeast: inactive

Results for COc1c(Cl)cc(C(=O)Nc2cccc(S(N)(=O)=O)c2)cc1Cl ?
HePTP inh: inactive

Results for Cc1cc2nc(C3CCN(CC4COc5ccccc5O4)CC3)[nH]c2cc1C (stereo unspecified) ?
tolC growth inh: inactive; E coli WT exp: inactive; HePTP inh: inactive; PostGolgi ctrl: 34; PostGolgi yeast: 41

How did COc1c(N2CCNC(C)C2)c(F)cc2c(=O)c(C(=O)O)cn(C3CC3)c12 (stereo unspecified) do in these assays?
tolC growth inh: 97; HePTP inh: inactive

How did C(=N\c1ncnc2sccc12)/NOCc1ccccc1 do in these assays?
E coli WT exp: inactive; PLAP activator: inactive; PostGolgi ctrl: 66; PostGolgi yeast: inactive

Results for O=C1OC(Oc2ccc(Cl)cc2Cl)(c2ccccc2)c2ccccc21 (stereo unspecified) ?
HePTP inh: inactive

How did O=C(O)C1C2CCC(C2)C1C(=O)NCC1CCCO1 (stereo unspecified) do in these assays?
HePTP inh: inactive

How did O=C(Nc1ccc2nc(-c3ccccn3)[nH]c2c1)C1CCCCC1 do in these assays?
E coli WT exp: inactive; PLAP activator: 2.3; PostGolgi ctrl: inactive; PostGolgi yeast: inactive

What do the screens show for `CC(C)C(c1nnnn1C1CCCC1)N1CCCc2ccccc21` (stereo unspecified)?
tolC growth inh: 73.7; E coli WT exp: inactive; HePTP inh: inactive; PostGolgi ctrl: inactive; PostGolgi yeast: inactive

How did O=C(Nc1ccccc1)Nc1cccc2cccnc12 do in these assays?
tolC growth inh: inactive; E coli WT exp: inactive; HePTP inh: inactive; PLAP activator: inactive; PostGolgi ctrl: inactive; PostGolgi yeast: inactive

Results for Cn1c(=O)c(C(=O)Nc2cccnc2)c(O)c2ccccc21 ?
tolC growth inh: inactive; HePTP inh: inactive

What do the screens show for `CCc1ccc(S(=O)(=O)NCCc2cn3ccsc3n2)s1`?
tolC growth inh: inactive; E coli WT exp: inactive; HePTP inh: inactive; PLAP activator: 2; PostGolgi ctrl: inactive; PostGolgi yeast: inactive
